Compound activity deposited in PubChem by several laboratories.
SF1 activator = SF-1 (human) activation. Q13285. activation, % at 10 µM. AID 522. actives 1.9% (n = 65,000). CHO-K1 Gal4-SF-1 LBD luciferase reporter; % increase over DMSO SF-1-specific signal;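 active = activation above the mean activation of all tested compounds plus 3 SD, cut at about 50% in these data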
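System: CHO-K1 cells with Gal4–hSF-1 LBD chimera plus Gal4-driven luciferase; quantity: 4,000 CHO-K1 cells per well; compound: one dose, 10 µM compound, 1% DMSO; times: 20 h compound treatment, 37 °C; measured by: SteadyLite luciferase luminescence; read-out: percent activation versus DMSO; benchmarks: DMSO and mock-transfected background; replicates: one test per compound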
D1 allo mod = allosteric modulators of human D1 dopamine receptor; B-score at 10 µM; actives 5.9% (n = 58,000); HEK293 D1, CRE-luciferase, dopamine EC30 potentiation; actives deviate in either direction; AID 641; P21728;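 active = luminescence count or its row- and column-corrected plate score outside the 99.7% band of the plate's sample wells, on either side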
Target sequence (P21728 whole entry, looked up): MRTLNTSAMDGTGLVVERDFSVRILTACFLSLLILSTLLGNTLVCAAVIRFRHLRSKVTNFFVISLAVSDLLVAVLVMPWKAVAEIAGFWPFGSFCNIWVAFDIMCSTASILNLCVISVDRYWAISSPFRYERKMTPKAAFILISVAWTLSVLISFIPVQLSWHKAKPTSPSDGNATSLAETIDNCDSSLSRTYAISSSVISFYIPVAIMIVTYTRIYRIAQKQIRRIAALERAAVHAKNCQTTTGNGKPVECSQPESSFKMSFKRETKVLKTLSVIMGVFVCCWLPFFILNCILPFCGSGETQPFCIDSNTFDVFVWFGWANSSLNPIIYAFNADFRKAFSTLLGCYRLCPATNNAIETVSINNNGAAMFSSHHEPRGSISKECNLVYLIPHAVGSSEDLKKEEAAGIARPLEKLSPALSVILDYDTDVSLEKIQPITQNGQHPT
RORA act = activators of human nuclear receptor RORA; P35398; AID 560; actives 1.5% (n = 65,000); CHO-K1 Gal4-RORA LBD luciferase reporter, luminescence; percent increase over mock-subtracted basal signal; activation, % at 10 µM;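 active = activation above the mean of all tested compounds plus 3 SD, cut at about 49% in these data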
M1 antag = blocks the rat M1 muscarinic receptor response to acetylcholine; B-score at 10 µM; AID 628; P08482; CHO-M1 cells, Fluo-4 calcium, ACh EC80 antagonist mode; hits give low values; actives 3.4% (n = 64,000);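 active = calcium fluorescence response, raw or row-and-column corrected B-score, differing from the plate sample mean either way at a set confidence level, mostly lower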
mHtt clearance = compounds clearing mutant huntingtin protein. HeLa Exon1htt(103Q)mCFP, aggregate imaging; zero = plate's median compound well. actives 0.42% (n = 47,000). inhibition, % at 1.5 µM;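 active = inhibition of aggregate fluorescence above about 70%, also judged a hit by eye on the cell image, limit read from the data, passing the limit was not always enough; inconclusive = no rule stated for this call; inactive = not judged a hit on image review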;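 also: cells exposed to compound for three days before fixation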
M1 ag = M1 muscarinic receptor agonism | B-score at 10 µM | AID 626 | actives 3% (n = 64,000) | CHO-M1 cells, Fluo-4 calcium fluorescence, agonist mode; hits give high values;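 active = fluorescence rise, raw or as B-score row- and column-corrected plate score, outside the 99.7% band of its plate's samples, either direction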
A number is an active result; n = inactive; u = inconclusive; x = not tested or not shown. This is a sample that favours compounds with a hit; in the whole collection about 11% have one here.

SMILES	SF1 activator	D1 allo mod	RORA act	M1 antag	mHtt clearance	M1 ag
COc1cccc(N(C(=O)CNC(=O)c2ccco2)C(C(=O)NC2CCCCC2)c2ccncc2)c1 (centres undefined)	n	x	n	n	n	n
CCCCCNc1nc2ccccc2nc1NS(=O)(=O)c1cccs1	x	x	x	x	n	x
Clc1ccc(-c2nnc(NC3=NCCCCC3)o2)cc1	n	-5.8	n	n	x	n
CCOCCCn1c(=NC(=O)c2ccc(OC)c(OC)c2)c(C#N)cc2c(=O)n3cccc(C)c3nc21	x	x	x	x	n	x
Cc1ccc(-n2ncc3c(N4CCCC4)ncnc32)c(C)c1	66.0	x	n	n	n	n
C=CCn1c(SCC(=C)C)nc2c1c(=O)[nH]c(=O)n2C	n	6.61	n	n	x	n
Cc1ccc(C(=O)/C=C/Nc2cccc(O)c2)cc1	n	-2.78	n	n	x	n
C=CCC1(O)C(=O)N2C(=C1C(=O)N1CCOCC1)c1ccccc1CC2(C)C (centres undefined)	x	x	x	n	x	n
CCCCOc1cccc(NC(=O)CSc2nccn2C)c1	n	n	n	n	n	n
CN(C)c1cccc(C(=O)Nc2cccc(F)c2)c1	58	n	n	n	x	n
CCOC(=O)c1csc(Nc2nc3ccc(F)cc3s2)n1	n	x	n	n	x	n
N#Cc1ccc(CSc2nnc(-c3cccs3)n2-c2ccccc2)cc1	n	n	n	n	x	n
CS(=O)(=O)c1ccc2nc(NC(=O)C3COc4ccccc4O3)sc2c1 (centres undefined)	52.1	n	n	n	n	n
CCOC(=O)CSc1ccc(S(=O)(=O)N(C)C2CCCCC2)cc1[N+](=O)[O-]	x	x	x	x	n	x
Cc1cc(-c2ccco2)n(CC(=O)O)n1	n	-4.3	n	n	x	n
COCCNC(=O)c1cc(-c2cccs2)on1	n	n	144.7	n	n	n
COc1ccc(Br)cc1C(=O)Nc1cccc(NC(=O)c2ccco2)c1	n	n	n	n	n	n
COCC(C)NC(=O)c1cc(-c2cccc(OC)c2)on1 (centres undefined)	70.8	n	n	n	n	n
COC(=O)C1=C(C)N=c2s/c(=C/c3ccoc3)c(=O)n2C1c1ccccc1 (centres undefined)	n	-3.6	n	n	n	n
CCOC(=O)Nc1ccc2c(C)cc(=O)oc2c1	55.6	n	53.1	n	n	n
O=C(Nc1ccc(F)c(F)c1)c1ccc2c(c1)OCO2	66.2	n	n	n	x	n
COc1ccc(OC)c(NC(=O)c2ccc(NC(C)=O)cc2)c1	n	n	n	n	n	n
CC(C)N1CC(O)=C(c2nc3ccccc3[nH]2)C1=N	n	n	50.0	n	n	n
CN(C)Cc1cc(CCNC(=O)c2ccc(Cl)cc2)ccc1O	n	-2.91	n	x	n	x
Cc1noc(NS(=O)(=O)c2ccc(NC(=O)Nc3ccc(Cl)c(Cl)c3)cc2)c1C	n	n	n	n	n	n
SMILES	SF1 activator	D1 allo mod	RORA act	M1 antag	mHtt clearance	M1 ag
CC1CCCCN1c1nnc(NC(=O)c2cc(-c3ccc(Br)cc3)on2)s1 (centres undefined)	x	x	x	x	n	x
CC1(C)Cc2c(C#N)c(N)n(-c3ccccc3)c(=O)c2CO1	n	n	n	n	x	n
COc1ccc(C(=O)Cn2c(N3CCOCC3)nc3ccccc32)cc1OC	n	-3	n	n	x	n
O=C(c1c(F)c(F)c(F)c(F)c1F)N1CCc2ccccc21	n	n	n	n	n	n
C=CCn1c(SCCN2CCOCC2)nc2c1c(=O)[nH]c(=O)n2C	n	n	n	n	n	n
Clc1ccc(Cn2ncc3c(NCc4ccco4)ncnc32)c(Cl)c1	61.5	n	n	n	n	n
Cc1c(C(=O)NCc2cccnc2)sc2nc(-c3ccccc3)cn12	n	n	54	n	x	n
Cc1nc(NC2=NCN(Cc3cccnc3)CN2)nc2ccccc12	n	x	n	-11	x	n
CC/C(O)=C(\C#N)c1nnc2n1CCCCC2	x	x	x	x	n	x
O=C(CC(=O)Nc1ccccn1)Nc1ccccn1	n	n	n	n	n	n
O=C(NCCC1=CCCCC1)C1CCN(S(=O)(=O)c2cccc3nsnc23)CC1	n	n	n	n	n	n
COc1cc(NC(=O)c2csc3c2CCCC3)ncn1	n	n	56	n	n	n
Cc1cc(NC(=O)CCC(=O)N(CCc2ccccc2)C(C(=O)NC2CCCC2)c2ccco2)no1 (centres undefined)	n	n	n	2.4	x	n
Cc1ccc2cc(CN(Cc3cccs3)C(=O)c3ccco3)c3nnnn3c2c1C	n	3.7	n	n	x	n
Clc1ccc(-n2ncc3c(NCc4ccco4)ncnc32)cc1	75.7	x	65.3	n	n	n
CCCCN(C(=O)Cn1nnc2ccccc21)C(C(=O)NCCOC)c1cccs1 (centres undefined)	x	x	x	x	74	x
CCCN1Cc2cccc(C(=O)Nc3ccc(OC)c(OC)c3)c2C1=O	n	3.8	n	n	x	n
O=C(Nc1ccc2oc(-c3ccccc3F)nc2c1)c1ccc2c(c1)OCCO2	n	x	61	x	n	x
CCOC(=O)C1=C(C)OC(N)=C(C#N)C1c1c(C)nn(-c2ccccc2)c1Cl (centres undefined)	n	n	n	n	x	n
Cc1cc(=O)oc(C)c1C(=O)n1nc(C)c2c1C[C@@H]1[C@H]2C1(C)C	n	x	n	n	x	n
Clc1ccc(-c2ccc(/C=N/Nc3cc(N4CCOCC4)nc(N4CCOCC4)n3)o2)cc1	x	x	x	x	n	x
CCOc1ccc(C2C=C(c3ccccc3)Nc3nnnn32)cc1 (centres undefined)	n	n	56.5	n	n	n
O=c1[nH]c(/C(=N\O)c2ccccc2)no1	n	n	n	n	x	n
COc1ccc(-c2noc(Cc3ccccc3OC)n2)cc1	n	n	n	n	x	n
O=C(NCCCn1ccnc1)Nc1cccc2ccccc12	x	x	x	x	n	x
SMILES	SF1 activator	D1 allo mod	RORA act	M1 antag	mHtt clearance	M1 ag
Cc1ccc(CNc2nc3ccccc3s2)s1	n	-2.4	n	n	x	n
Nc1scc2c(C(=O)N/N=C/c3ccc(Cl)cc3)nn(-c3ccccc3)c(=O)c12	x	x	x	x	n	x
CCCn1c(SCc2cc(=O)[nH]c3ccccc23)nc2c1c(=O)n(C)c(=O)n2C	n	6	n	n	x	n
CCOc1ccc2ccccc2c1CNCCN1CCOCC1	n	n	n	n	70	n
O=C(Nc1ccc2c(c1)OCO2)c1c(Cl)nc2sccn12	66.1	n	n	n	x	n
O=C(/C=C\Nc1ccccn1)c1ccccc1	n	-6.9	n	n	x	n
COc1ccc(NC2CC(=O)N(C(C)C)C2=O)cc1 (centres undefined)	50	n	n	n	n	n
CC1(C)Oc2ccc3ccc(=O)oc3c2/C(=C/Nc2ccccn2)C1=O	n	-3.59	n	n	x	n
CC1(c2ccc3noc(-c4ccccc4)c3c2)OCCO1	n	n	n	n	x	n
Cc1nn(-c2cccc(C(=O)O)c2)c(C)c1Oc1ccccc1O	n	n	n	n	x	n
